From article PMC6559718 (Journal of biomolecular screening, 2016)
One block for each compound: values may come before it.

Tests used:
[1] = tested on: MiaPaCa-2 cells; experiment: Oxygen consumption rate in MiaPaCa-2 cells; format: cell-based, human; conditions: after ADP addition, leelamine 50 pM as printed
How it was run: (§1)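 Cells were kept in RPMI1640 with 10% FBS, plated at 20,000/well, and incubated overnight at 37 °C in 5% CO2. Before the assay, medium was replaced with MAS buffer (mannitol/sucrose/KH2PO4/MgCl2/HEPES/EGTA, 0.2% fatty-acid-free BSA, pH 7.4) plus 10 mM pyruvate and […]. Sequential injections were atpenin A5, 3.5 mM ADP, plasma membrane permeabilizer, then test compound or cATR control. OCR was read on an extracellular flux analyzer.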

[2] = tested on: human ANT isoforms; experiment: ADP/ATP exchange in L. lactis, human ANT isoforms; format: biochemical; conditions: single-concentration test of compounds selected from the yeast growth assay
[3] = target: T1, human ANT3 (Homo sapiens, UniProt P12236); experiment: ADP/ATP exchange with Lactococcus lactis expressing hANT3; format: biochemical; conditions: read-out: L. lactis hANT3 IC50; [3H]ADP uptake, ADP/ATP exchange; mean ± SEM
T1 sequence (P12236 1-298): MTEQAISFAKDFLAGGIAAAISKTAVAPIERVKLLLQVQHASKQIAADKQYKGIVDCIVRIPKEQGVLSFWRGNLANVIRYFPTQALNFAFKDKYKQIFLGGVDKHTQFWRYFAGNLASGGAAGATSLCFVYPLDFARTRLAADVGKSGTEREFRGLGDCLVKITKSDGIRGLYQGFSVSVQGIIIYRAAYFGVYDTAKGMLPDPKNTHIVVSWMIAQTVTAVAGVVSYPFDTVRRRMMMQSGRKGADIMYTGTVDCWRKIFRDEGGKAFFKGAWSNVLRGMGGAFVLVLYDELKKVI

[4] = tested on: HCT116 cells; experiment: Oxygen consumption rate in HCT116 cells; format: cell-based, human; conditions: after ADP addition, leelamine 50 pM as printed
How it was run: as §1

[5] = target: T2, human ANT1 (Homo sapiens, UniProt P12235); experiment: ADP/ATP exchange with Lactococcus lactis expressing hANT1; format: biochemical; conditions: read-out: L. lactis hANT1 IC50; [3H]ADP uptake, ADP/ATP exchange; mean ± SEM
T2 sequence (P12235 1-298): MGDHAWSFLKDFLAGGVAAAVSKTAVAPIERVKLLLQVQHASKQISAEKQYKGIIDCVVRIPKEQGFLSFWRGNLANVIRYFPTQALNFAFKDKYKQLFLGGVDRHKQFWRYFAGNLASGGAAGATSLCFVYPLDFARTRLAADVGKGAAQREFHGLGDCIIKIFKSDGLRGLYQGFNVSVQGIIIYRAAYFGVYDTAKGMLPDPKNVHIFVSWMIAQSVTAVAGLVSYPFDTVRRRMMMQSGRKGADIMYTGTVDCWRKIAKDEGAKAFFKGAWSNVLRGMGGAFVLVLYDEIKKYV

[6] = tested on: four hANT yeast strains
[7] = target: T3, human ANT2 (Homo sapiens, UniProt P05141); experiment: ADP/ATP exchange with Lactococcus lactis expressing hANT2; format: biochemical; conditions: for IC50: read-out: L. lactis hANT2 IC50, [3H]ADP uptake, ADP/ATP exchange, mean ± SEM
T3 sequence (P05141 1-298): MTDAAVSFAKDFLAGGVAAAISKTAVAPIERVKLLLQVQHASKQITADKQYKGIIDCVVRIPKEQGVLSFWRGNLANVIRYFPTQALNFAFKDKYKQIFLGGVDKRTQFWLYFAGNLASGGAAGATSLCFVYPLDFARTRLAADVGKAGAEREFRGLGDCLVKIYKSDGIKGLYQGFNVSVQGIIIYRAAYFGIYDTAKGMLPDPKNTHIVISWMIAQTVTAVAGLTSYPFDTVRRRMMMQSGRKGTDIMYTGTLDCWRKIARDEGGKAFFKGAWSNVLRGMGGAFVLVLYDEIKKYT

[8] = tested on: four hANT yeast strains; experiment: Yeast growth assay in YPEG medium, the four hANT yeast strains; format: cell-based, Saccharomyces cerevisiae; conditions: hANT1, -2, -3 or -4 yeast strains, BKA final 50 μM
[9] = tested on: yeast strain expressing hANT3; experiment: microbe, parasite or virus in culture; format: cell-based; conditions: Saccharomyces cerevisiae, read-out: Activity hANT3 IC50
[10] = tested on: yeast strain expressing hANT2; experiment: microbe, parasite or virus in culture; format: cell-based; conditions: Saccharomyces cerevisiae, read-out: Activity hANT2 IC50
[11] = tested on: yeast strain expressing hANT1; experiment: microbe, parasite or virus in culture; format: cell-based; conditions: Saccharomyces cerevisiae, read-out: Activity hANT1 IC50
[12] = tested on: yeast strain expressing hANT4; experiment: microbe, parasite or virus in culture; format: cell-based; conditions: Saccharomyces cerevisiae, read-out: Activity hANT4 IC50
[13] = target: T3, human ANT2; experiment: ADP/ATP exchange with isolated yeast mitochondria expressing hANT2; format: biochemical; conditions: 10 μM, isolated yeast mitochondria, hANT2 (Fig. 2B left)

- IC50 [3]: 94 ± 19 µM
- IC50 [5]: 54 ± 9 µM
- selectivity for hANT2 over hANT3 ([7]; L. lactis assay): ~ 3 fold
- IC50 [7]: 36 ± 6.3 µM
SMILES: O=C(O)c1ccc2cc(-c3ccc(O)c(C45CC6CC(CC(C6)C4)C5)c3)ccc2c1 [CD437]
- oxygen consumption rate (OCR) [1]: Neither CD437 nor closantel produced an appreciable level of reduction of OCR
- inhibition of [3H]ADP uptake by L. lactis [2]: inhibited
- oxygen consumption rate (OCR) [4]: inhibited OCR
- cytotoxic effect in glucose-containing medium [6]: exhibited cytotoxic effect in certain strains

SMILES: CCCCc1oc2ccccc2c1C(=O)c1cc(I)c(OCCN(CC)CC)c(I)c1 [Amiodarone]
- cytotoxic effect in glucose-containing medium [6]: exhibited cytotoxic effect in certain strains
- activity in LOPAC pilot screen [8]: identified as a hit

SMILES: N#CC(C#N)=NNc1ccc(OC(F)(F)F)cc1 [FCCP, carbonyl cyanide-4-(trifluoromethoxy) phenylhydrazone]
- [3H]ADP uptake in L. lactis ([7]; 10 μM, L. lactis expressing hANT2 (Fig. 2B right)): inactive

SMILES: O=C(Nc1cc(C(F)(F)F)cc(C(F)(F)F)c1)c1cc(Cl)ccc1O [IMD 0354]
- IC50 [9]: 520 ± 80 nM
- IC50 [10]: 450 ± 100 nM
- IC50 [11]: 580 ± 100 nM
- IC50 [12]: 850 ± 70 nM

SMILES: COc1ccc2c(c[n+](C)c3c4cc5c(cc4ccc23)OCO5)c1OC [chelerythrine]
- ADP/ATP exchange activity / ADP uptake [13]: reduced ADP uptake

- ADP/ATP exchange activity / ADP uptake [13]: reduced ADP uptake
SMILES: O=C(O)c1nn(Cc2ccc(Cl)cc2Cl)c2ccccc12 [lonidamine]

SMILES: C=C1[C@@H]2CC[C@H]3[C@]4(C)C[C@H](O[C@@H]5O[C@H](CO)[C@@H](OS(=O)(=O)O)[C@H](OS(=O)(=O)O)[C@H]5OC(=O)CC(C)C)CC(C(=O)O)(C(=O)O)[C@H]4CC[C@]3(C2)[C@H]1O [cATR, carboxyatractyloside]
- oxygen consumption rate (OCR) [1]: decreased OCR
- ADP/ATP exchange activity / ADP uptake [13]: completely inhibited
- IC50 [3]: 0.0023 ± 0.0007 µM
- oxygen consumption rate (OCR) [4]: decreased OCR
- IC50 [5]: 0.0024 ± 0.0005 µM
- IC50 [7]: 0.0017 ± 0.0004 µM
